In article PMC9652097 (Computers in Biology and Medicine, 2022):

How the values were obtained:
[1] = target: T1, SARS-CoV-2 M^pro (Severe acute respiratory syndrome coronavirus 2, UniProt P0DTD1); experiment: Surface plasmon resonance; assay type: binding
[2] = DPPH radical scavenging activity; details: 37 °C, 30 min, 517 nm
Summary of the method: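 Tea leaf solvent-extract fractions (petroleum ether, ethyl acetate, methanol, dichloromethane, methanol-water), each tested at several concentrations. Samples mixed 1:1 with 200 μM DPPH in ethanol, incubated 30 min at 37 °C, A517 read. Scavenging % = (1 − [(A_sample − A_blank)/A_control]) × 100, with control = water plus DPPH and blank = sample plus ethanol. Run three times.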

[3] = target: T1, SARS-CoV-2 M^pro; details: read-out: IC50 of M^pro inhibition; beyotime enhanced inhibition kit; cited from earlier work
[4] = tested on: M^pro; details: read-out: IC50 of M^pro inhibition; cited from earlier work
[5] = tested on: C. elegans; details: cited from earlier work

Oc1cc(O)c2c(c1)O[C@H](c1ccc(O)c(O)c1)[C@H](O)C2 [EC, (−)-epicatechin]
Kd [1]: 23.9 µM

O=C1O[C@H]([C@@H](O)CO)C(O)=C1O [VC]
IC50 of DPPH free radical scavenging [2]: 1.14 µg/mL

CC(C)=CCc1cc(/C=C2\OC(=O)C(c3cc4c(cc3O)OC(C)(C)CC4)=C2O)ccc1O [aspulvinone D]
IC50 [3]: 10.3 ± 0.6 µM

CC(C)(O)C1Cc2cc(/C=C3\OC(=O)C(c4cc5c(cc4O)OC(C)(C)C(O)C5)=C3O)ccc2O1 (centres unmarked) [aspulvinone M]
IC50 [3]: 9.4 ± 0.6 µM

O=c1c2ccccc2[se]n1-c1ccccc1 [ebselen]
IC50 [4]: 0.04 ± 0.004 µM

Zijuanin E
extension of lifespan of C. elegans [5]: 67.2%

Zijuanin F
extension of lifespan of C. elegans [5]: 56.0%

aspulvinone R
IC50 [3]: 7.7 ± 0.6 µM
